The record followed here is ChEMBL document CHEMBL4350961, “Discovery of Pyrrolo[3,2- d]pyrimidin-4-one Derivatives as a New Class of Potent and Cell-Active Inhibitors of P300/CBP-Associated Factor Bromodomain” (J Med Chem, 2019).

SMILES strings stand for the structures. Active and inactive are the calls of the source. The calls are words filed in the database; no cut-off is given here.

For assay [1], the system named is MEF. The assay can be described thus: Effect on LL6 gene expression in MEF cells at 2.5 uM measured after 48 hrs by RNA-sequencing analysis relative to control. Format: functional, Mus musculus. In outline: (§1)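 Mouse embryonic fibroblasts treated 48 h; negative-control enantiomer at 2.5 µM, DMSO as blank. Total RNA extracted with TRIzol, checked by NanoDrop, then RNA-seq with n = 3 per set. Genes called changed at >1.5-fold with p < 0.05 against blank.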

Assay [2] has as its system MEF. The assay can be described thus: Effect on Unc5a gene expression in MEF cells at 2.5 uM measured after 48 hrs by RNA-sequencing analysis relative to control. The class given is functional, Mus musculus. In outline: as §1
Assay [3] concerns MEF. The assay can be described thus: Effect on Dlx4 gene expression in MEF cells at 2.5 uM measured after 48 hrs by RNA-sequencing analysis relative to control. The class given is functional, Mus musculus. In short, it runs like this: as §1
Assay [4] has as its system MEF. Put plainly: Effect on Nr4a3 gene expression in MEF cells at 2.5 uM measured after 48 hrs by RNA-sequencing analysis relative to control. Format: functional, Mus musculus. In short, it runs like this:
as §1

Assay [5] concerns MEF. The assay can be described thus: Effect on Gm3173 gene expression in MEF cells at 2.5 uM measured after 48 hrs by RNA-sequencing analysis relative to control. The class given is functional, Mus musculus. In outline: as §1
In assay [6] the test system is MEF. Put plainly: Effect on Dmrta2 gene expression in MEF cells at 2.5 uM measured after 48 hrs by RNA-sequencing analysis relative to control. The class given is functional, Mus musculus. In short, it runs like this:
as §1

The test system of assay [7] is MEF. Put plainly: Effect on Gm36718 gene expression in MEF cells at 2.5 uM measured after 48 hrs by RNA-sequencing analysis relative to control. The class given is functional, Mus musculus. In outline:
as §1

Assay [8] concerns MEF. The assay can be described thus: Effect on Kcnk10 gene expression in MEF cells at 2.5 uM measured after 48 hrs by RNA-sequencing analysis relative to control. The class given is functional, Mus musculus. In outline: as §1
Assay [9] relates to MEF. Put plainly: Effect on Srcin1 gene expression in MEF cells at 2.5 uM measured after 48 hrs by RNA-sequencing analysis relative to control. Format: functional, Mus musculus. In outline:
as §1

In assay [10] the test system is MEF. The assay can be described thus: Effect on Icos gene expression in MEF cells at 2.5 uM measured after 48 hrs by RNA-sequencing analysis relative to control. Format: functional, Mus musculus. In short, it runs like this:
as §1

Assay [11] deals with MEF. Put plainly: Effect on Prrg3 gene expression in MEF cells at 2.5 uM measured after 48 hrs by RNA-sequencing analysis relative to control. Format: functional, Mus musculus. In short, it runs like this: as §1
Assay [12] relates to MEF. The assay can be described thus: Effect on Pyhin1 gene expression in MEF cells at 2.5 uM measured after 48 hrs by RNA-sequencing analysis relative to control. The class given is functional, Mus musculus. In outline:
as §1

Assay [13] deals with MEF. The assay can be described thus: Effect on P2rx6 gene expression in MEF cells at 2.5 uM measured after 48 hrs by RNA-sequencing analysis relative to control. Format: functional, Mus musculus. In outline:
as §1

The test system of assay [14] is MEF. The assay can be described thus: Effect on Nuggc gene expression in MEF cells at 2.5 uM measured after 48 hrs by RNA-sequencing analysis relative to control. Format: functional, Mus musculus. In short, it runs like this:
as §1

The test system of assay [15] is MEF. The assay can be described thus: Effect on Aatk gene expression in MEF cells at 2.5 uM measured after 48 hrs by RNA-sequencing analysis relative to control. Format: functional, Mus musculus. In outline:
as §1

Assay [16] has as its system MEF. Put plainly: Effect on Guca1a gene expression in MEF cells at 2.5 uM measured after 48 hrs by RNA-sequencing analysis relative to control. Format: functional, Mus musculus. In short, it runs like this: as §1
The test system of assay [17] is MEF. The assay can be described thus: Effect on Tnnt2 gene expression in MEF cells at 2.5 uM measured after 48 hrs by RNA-sequencing analysis relative to control. The class given is functional, Mus musculus. In outline:
as §1

Assay [18] addresses Activin receptor type-1-like (Homo sapiens) (UniProt P37023). The assay can be described thus: Inhibition of recombinant human ALK1 (142 to end residues) at 10 uM using casein as substrate measured after 40 mins in presence of [gamma33P]ATP by scintillation counting method.
Assay [19] has as its target Mitogen-activated protein kinase kinase kinase 5 (Homo sapiens) (UniProt Q99683). Put plainly: Inhibition of recombinant human ASK1 (649 to 946 residues) at 10 uM using myelin basic protein as substrate measured after 40 mins in presence of [gamma33P]ATP by scintillation counting method.
Assay [20] deals with Cyclin-dependent kinase-like 2 (Homo sapiens) (UniProt Q92772). Put plainly: Inhibition of human CDKL2 at 10 uM by radiometric method. In outline: (§2)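 Kinase panel of 422 kinases screened by Eurofins KinaseProfiler at a single test-compound concentration of 10 µM.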
Cyclin-dependent kinase-like 2 (Homo sapiens), sequence (Q92772 whole entry): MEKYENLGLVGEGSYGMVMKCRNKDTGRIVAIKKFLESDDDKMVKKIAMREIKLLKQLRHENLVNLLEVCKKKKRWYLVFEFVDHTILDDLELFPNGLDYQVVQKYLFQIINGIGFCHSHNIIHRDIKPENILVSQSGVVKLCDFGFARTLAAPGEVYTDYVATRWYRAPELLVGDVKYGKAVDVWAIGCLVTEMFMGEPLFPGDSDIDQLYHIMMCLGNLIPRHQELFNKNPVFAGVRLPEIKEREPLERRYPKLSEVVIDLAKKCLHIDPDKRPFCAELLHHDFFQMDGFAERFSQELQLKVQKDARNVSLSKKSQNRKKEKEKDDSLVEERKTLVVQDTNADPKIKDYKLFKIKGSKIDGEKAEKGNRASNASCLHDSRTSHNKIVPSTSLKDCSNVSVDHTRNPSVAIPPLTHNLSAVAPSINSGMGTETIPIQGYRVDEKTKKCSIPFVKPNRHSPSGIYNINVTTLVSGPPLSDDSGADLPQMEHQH
Assay [21] concerns Serine/threonine-protein kinase Chk2 (Homo sapiens), O96017 [R145W]. Put plainly: Inhibition of recombinant human CHK2 R145W mutant (5 to end residues) at 10 uM using KKKVSRSGLYRSPSMPENLNRPR as substrate measured after 40 mins in presence of [gamma33P]ATP by scintillation counting method.
The target of assay [22] is Receptor tyrosine-protein kinase erbB-4 (Homo sapiens) (UniProt Q15303). Put plainly: Inhibition of recombinant human ErbB4 (706 to 991 residues) at 10 uM using poly (Glu, Tyr) 4:1 as substrate measured after 40 mins in presence of [gamma33P]ATP by scintillation counting method.
Assay [23] has as its target Homeodomain-interacting protein kinase 3 (Homo sapiens) (UniProt Q9H422). The assay can be described thus: Inhibition of recombinant human HIPK3 (161 to 562 residues) at 10 uM using myelin basic protein as substrate measured after 40 mins in presence of [gamma33P]ATP by scintillation counting method.
Assay [24] has as its target Mitogen-activated protein kinase kinase kinase kinase 3 (Homo sapiens) (UniProt Q8IVH8). The assay can be described thus: Inhibition of recombinant human MAP4K3 (1 to 291 residues) at 10 uM using RLGRDKYKTLRQIRQ as substrate measured after 40 mins in presence of [gamma33P]ATP by scintillation counting method.
In assay [25] the target is MAP kinase-activated protein kinase 3 (Homo sapiens) (UniProt Q16644). Put plainly: Inhibition of recombinant human MAPKAPK3 (2 to end residues) at 10 uM using KKLNRTLSVA as substrate measured after 40 mins in presence of [gamma33P]ATP by scintillation counting method.
MAP kinase-activated protein kinase 3 (Homo sapiens), sequence (Q16644 whole entry, looked up): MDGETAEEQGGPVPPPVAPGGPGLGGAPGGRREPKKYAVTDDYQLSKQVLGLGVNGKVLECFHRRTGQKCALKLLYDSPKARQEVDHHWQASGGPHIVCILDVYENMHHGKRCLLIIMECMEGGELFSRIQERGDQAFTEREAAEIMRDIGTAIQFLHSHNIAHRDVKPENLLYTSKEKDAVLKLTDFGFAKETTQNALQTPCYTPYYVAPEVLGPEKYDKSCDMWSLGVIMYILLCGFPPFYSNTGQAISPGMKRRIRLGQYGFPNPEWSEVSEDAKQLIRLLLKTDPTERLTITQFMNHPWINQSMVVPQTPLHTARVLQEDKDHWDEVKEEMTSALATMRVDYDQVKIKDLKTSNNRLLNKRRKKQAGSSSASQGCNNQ
Assay [26] deals with Serine/threonine-protein kinase PAK 3 (Homo sapiens) (UniProt O75914). The assay can be described thus: Inhibition of recombinant full-length human PAK3 at 10 uM using RRRLSFAEPG as substrate measured after 40 mins in presence of [gamma33P]ATP by scintillation counting method.
In assay [27] the target is Serine/threonine-protein kinase pim-3 (Homo sapiens) (UniProt Q86V86). Put plainly: Inhibition of recombinant human Pim3 (2 to end residues) at 10 uM using RSRHSSYPAGT as substrate measured after 40 mins in presence of [gamma33P]ATP by scintillation counting method.
For assay [28], the target named is cAMP-dependent protein kinase catalytic subunit PRKX (Homo sapiens) (UniProt P51817). The assay can be described thus: Inhibition of recombinant full-length human PrKX at 10 uM using RRRLSFAEPG as substrate measured after 40 mins in presence of [gamma33P]ATP by scintillation counting method.
cAMP-dependent protein kinase catalytic subunit PRKX (Homo sapiens), sequence (P51817 whole entry): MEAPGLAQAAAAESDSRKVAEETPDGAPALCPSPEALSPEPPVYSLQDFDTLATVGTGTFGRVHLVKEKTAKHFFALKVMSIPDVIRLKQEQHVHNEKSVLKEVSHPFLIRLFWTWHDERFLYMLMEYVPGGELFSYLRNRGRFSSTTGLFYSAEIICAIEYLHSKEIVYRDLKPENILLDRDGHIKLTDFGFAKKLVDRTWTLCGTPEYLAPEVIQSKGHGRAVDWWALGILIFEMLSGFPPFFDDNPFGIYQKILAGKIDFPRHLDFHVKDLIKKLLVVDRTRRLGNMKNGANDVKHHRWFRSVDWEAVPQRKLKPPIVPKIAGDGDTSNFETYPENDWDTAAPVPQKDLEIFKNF
In assay [29] the target is Serine/threonine-protein kinase Sgk3 (Homo sapiens) (UniProt Q96BR1). The assay can be described thus: Inhibition of human SGK3 (119 to end residues) using GRPRTSSFAEGKK as substrate measured after 40 mins in presence of [gamma33P]ATP by scintillation counting method. In short, it runs like this: as §2
In assay [30] the target is Serine/threonine-protein kinase 25 (Homo sapiens) (UniProt O00506). The assay can be described thus: Inhibition of human STK25 (1 to 308 residues) using RLGRDKYKTLRQIRQ as substrate measured after 40 mins in presence of [gamma33P]ATP by scintillation counting method. In outline: as §2
Serine/threonine-protein kinase 25 (Homo sapiens), sequence (O00506 whole entry, looked up, the tested form may be a part): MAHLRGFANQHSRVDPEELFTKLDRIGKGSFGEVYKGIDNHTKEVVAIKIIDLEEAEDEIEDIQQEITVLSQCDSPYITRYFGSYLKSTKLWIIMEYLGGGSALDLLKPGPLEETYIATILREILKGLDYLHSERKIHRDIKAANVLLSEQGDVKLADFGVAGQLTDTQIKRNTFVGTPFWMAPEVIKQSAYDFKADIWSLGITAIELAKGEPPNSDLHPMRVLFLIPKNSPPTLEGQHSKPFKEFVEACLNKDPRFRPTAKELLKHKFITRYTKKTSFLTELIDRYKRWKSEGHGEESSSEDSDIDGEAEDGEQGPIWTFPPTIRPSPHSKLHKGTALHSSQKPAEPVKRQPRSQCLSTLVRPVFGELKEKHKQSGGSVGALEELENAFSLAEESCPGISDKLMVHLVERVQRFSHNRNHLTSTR
The test system of assay [31] is Dual specificity protein kinase TTK (Homo sapiens), P33981 [S389A]. Put plainly: Inhibition of recombinant full-length human TTK S389A mutant at 10 uM using MBP as substrate measured after 40 mins in presence of [gamma33P]ATP by scintillation counting method.
Dual specificity protein kinase TTK (Homo sapiens), P33981 [S389A], sequence (P33981 whole entry S389A): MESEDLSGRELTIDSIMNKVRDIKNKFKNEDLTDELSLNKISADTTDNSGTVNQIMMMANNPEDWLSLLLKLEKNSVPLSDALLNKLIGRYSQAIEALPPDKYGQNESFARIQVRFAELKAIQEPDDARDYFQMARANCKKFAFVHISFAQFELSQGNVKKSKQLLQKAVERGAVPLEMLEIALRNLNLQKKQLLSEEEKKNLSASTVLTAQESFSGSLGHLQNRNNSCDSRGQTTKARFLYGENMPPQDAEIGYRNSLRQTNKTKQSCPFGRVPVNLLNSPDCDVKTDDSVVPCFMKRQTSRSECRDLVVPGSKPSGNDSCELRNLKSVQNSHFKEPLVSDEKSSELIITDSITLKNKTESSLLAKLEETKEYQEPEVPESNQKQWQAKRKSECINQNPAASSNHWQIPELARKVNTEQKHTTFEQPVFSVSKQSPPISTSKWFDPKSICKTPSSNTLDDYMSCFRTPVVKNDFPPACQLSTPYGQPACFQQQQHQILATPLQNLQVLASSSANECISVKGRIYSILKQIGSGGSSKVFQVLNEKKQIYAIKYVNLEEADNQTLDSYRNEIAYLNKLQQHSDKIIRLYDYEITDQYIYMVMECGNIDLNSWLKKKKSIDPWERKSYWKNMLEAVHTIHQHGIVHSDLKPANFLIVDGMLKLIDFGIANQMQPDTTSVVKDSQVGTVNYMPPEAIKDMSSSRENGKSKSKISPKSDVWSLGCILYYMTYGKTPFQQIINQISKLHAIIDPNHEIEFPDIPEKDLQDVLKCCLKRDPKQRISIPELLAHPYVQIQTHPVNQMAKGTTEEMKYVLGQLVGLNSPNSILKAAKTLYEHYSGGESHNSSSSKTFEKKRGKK

Mitogen-activated protein kinase kinase kinase kinase 3 (Homo sapiens), sequence (Q8IVH8 whole entry, the tested form may be a part): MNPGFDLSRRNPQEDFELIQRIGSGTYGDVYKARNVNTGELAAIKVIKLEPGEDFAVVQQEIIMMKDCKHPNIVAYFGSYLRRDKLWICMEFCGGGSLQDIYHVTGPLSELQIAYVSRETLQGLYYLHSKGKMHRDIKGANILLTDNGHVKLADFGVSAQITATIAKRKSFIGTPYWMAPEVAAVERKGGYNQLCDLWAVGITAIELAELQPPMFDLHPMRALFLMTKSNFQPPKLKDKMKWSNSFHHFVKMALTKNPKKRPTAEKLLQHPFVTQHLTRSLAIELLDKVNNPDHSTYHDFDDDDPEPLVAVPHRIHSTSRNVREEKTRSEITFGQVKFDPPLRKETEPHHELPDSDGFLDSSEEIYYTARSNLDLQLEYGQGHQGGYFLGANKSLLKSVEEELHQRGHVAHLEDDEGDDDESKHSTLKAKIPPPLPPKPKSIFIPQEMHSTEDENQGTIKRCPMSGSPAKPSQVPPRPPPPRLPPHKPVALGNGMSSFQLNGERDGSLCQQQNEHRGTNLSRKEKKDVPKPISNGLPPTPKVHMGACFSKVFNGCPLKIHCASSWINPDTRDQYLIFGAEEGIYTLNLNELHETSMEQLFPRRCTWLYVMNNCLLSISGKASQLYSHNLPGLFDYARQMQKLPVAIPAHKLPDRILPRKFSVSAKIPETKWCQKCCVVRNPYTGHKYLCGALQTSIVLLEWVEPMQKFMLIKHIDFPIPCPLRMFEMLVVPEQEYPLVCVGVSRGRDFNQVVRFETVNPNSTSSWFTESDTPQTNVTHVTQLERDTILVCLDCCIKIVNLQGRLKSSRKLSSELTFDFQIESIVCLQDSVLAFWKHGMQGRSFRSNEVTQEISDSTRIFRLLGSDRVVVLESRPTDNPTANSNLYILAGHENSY
Homeodomain-interacting protein kinase 3 (Homo sapiens), sequence (Q9H422 whole entry, looked up, the tested form may be a part): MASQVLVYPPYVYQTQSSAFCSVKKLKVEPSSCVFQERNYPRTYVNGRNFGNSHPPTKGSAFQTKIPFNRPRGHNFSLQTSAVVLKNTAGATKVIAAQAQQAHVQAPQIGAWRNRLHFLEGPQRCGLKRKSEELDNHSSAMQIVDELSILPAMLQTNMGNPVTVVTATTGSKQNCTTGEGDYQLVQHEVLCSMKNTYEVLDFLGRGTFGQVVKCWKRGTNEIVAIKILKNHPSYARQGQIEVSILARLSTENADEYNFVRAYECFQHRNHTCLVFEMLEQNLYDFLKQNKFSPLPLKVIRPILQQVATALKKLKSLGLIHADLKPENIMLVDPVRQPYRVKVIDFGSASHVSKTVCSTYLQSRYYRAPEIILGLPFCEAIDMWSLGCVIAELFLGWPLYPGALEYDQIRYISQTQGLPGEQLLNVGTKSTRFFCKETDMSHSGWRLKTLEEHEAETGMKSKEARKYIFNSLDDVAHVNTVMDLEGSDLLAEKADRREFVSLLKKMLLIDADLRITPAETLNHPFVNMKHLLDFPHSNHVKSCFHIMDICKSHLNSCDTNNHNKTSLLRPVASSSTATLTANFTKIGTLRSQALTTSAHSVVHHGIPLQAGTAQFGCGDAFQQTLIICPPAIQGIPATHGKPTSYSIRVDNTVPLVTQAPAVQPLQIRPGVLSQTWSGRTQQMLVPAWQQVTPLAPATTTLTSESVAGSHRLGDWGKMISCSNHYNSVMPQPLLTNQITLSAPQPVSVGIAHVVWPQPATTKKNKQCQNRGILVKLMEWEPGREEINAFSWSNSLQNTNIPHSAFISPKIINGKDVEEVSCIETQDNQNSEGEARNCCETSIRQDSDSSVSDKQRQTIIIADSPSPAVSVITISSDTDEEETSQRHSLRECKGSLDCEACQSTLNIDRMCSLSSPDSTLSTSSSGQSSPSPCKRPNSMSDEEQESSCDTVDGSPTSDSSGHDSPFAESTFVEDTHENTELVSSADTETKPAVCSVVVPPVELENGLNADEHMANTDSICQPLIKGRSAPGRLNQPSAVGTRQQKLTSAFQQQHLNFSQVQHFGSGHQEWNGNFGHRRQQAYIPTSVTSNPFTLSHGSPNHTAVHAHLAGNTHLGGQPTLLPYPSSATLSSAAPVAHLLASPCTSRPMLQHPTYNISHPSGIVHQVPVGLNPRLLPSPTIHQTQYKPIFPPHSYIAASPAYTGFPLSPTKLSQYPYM

For `CN1C[C@H](Nc2nc3cc[nH]c3c(=O)n2C)C[C@H](c2ccc3c(c2)OCCO3)C1`, the “fold change (FC)” value in the assay with MEF [1], with MEF [2], in the assay on MEF [3], in the assay with MEF [4], with MEF [5] and with MEF [6] was above 1.5 in each case. Further, the “fold change (FC)” value in the assay on MEF [7], in the assay on MEF [8], in the assay on MEF [9], with MEF [10], in the assay with MEF [11] and in the assay with MEF [12] was above 1.5 in each case. For the same molecule, the “fold change (FC)” value in the assay with MEF [13], in the assay with MEF [14], in the assay on MEF [15], in the assay on MEF [16] and in the assay on MEF [17] was above 1.5 each time. Also, the inhibition entry in [18], in assay [19], in [20], in [21], in assay [22] and in assay [23] was “inactive” each time. The inhibition result in [24], in assay [25], in [26], in [27], in assay [28] and in [29] was “inactive” in each case. For the same molecule, the inhibition entry in assay [30] and in [31] was “inactive” in each case.

For `CN1C[C@@H](Nc2nc3cc[nH]c3c(=O)n2C)C[C@@H](c2ccc3c(c2)OCCO3)C1`, the “fold change (FC)” value in the assay on MEF [1], in the assay on MEF [2], with MEF [3], in the assay with MEF [4], with MEF [5] and with MEF [6] was above 1.5 throughout. Further, the “fold change (FC)” value with MEF [7], in the assay with MEF [8], in the assay on MEF [9], with MEF [10], in the assay with MEF [11] and in the assay with MEF [12] was above 1.5 in each case. Besides, the “fold change (FC)” value in the assay with MEF [13], with MEF [14], in the assay on MEF [15], with MEF [16] and in the assay on MEF [17] was above 1.5 in each case.
